Data taken from ChEMBL document CHEMBL1155031, “Structure-activity relationships of 7-deaza-6-benzylthioinosine analogues as ligands of Toxoplasma gondii adenosine kinase” (J Med Chem, 2008).

How the values were obtained:
Adenosine kinase = molecular target: T1, Adenosine kinase (Toxoplasma gondii, UniProt Q9TVW2); test: Binding affinity to purified Toxoplasma gondii adenosine kinase
T1 sequence (Q9TVW2 whole entry): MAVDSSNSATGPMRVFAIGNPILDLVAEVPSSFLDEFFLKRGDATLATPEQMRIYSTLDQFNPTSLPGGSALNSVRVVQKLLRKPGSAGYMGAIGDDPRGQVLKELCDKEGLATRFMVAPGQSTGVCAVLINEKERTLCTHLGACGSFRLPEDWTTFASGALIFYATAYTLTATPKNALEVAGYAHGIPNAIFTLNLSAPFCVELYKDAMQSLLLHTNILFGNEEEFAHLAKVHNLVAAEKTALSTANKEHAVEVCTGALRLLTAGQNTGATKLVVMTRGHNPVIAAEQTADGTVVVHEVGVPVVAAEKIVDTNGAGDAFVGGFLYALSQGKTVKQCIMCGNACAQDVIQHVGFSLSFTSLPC
Procedure, shortened: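 Radiometric assay at 37 °C in 50 mM Tris-Cl pH 7.4 with 2.5 mM ATP, 5 mM MgCl₂, creatine phosphate/creatine kinase regeneration and 5 µM [8-¹⁴C]adenosine, plus varied inhibitor. Reaction stopped by boiling, then adenosine and AMP separated by TLC and quantified. Apparent Ki from Dixon plots (1/V vs [I]), taken as equal to apparent Km for alternative substrates. Mean ± SD, ≥2 experiments in triplicate.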

Toxoplasma gondii [1] = test: Antitoxoplasma activity against wild type Toxoplasma gondii RH assessed as survival at 5 uM after 18 hrs by [5,6-[…]]uracil incorporation assay; assay type: functional
Procedure, shortened: (§1)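 Human foreskin fibroblast monolayers (≤20 passages, RPMI 1640) seeded ~5×10⁵ cells/well, attached 24 h at 37 °C, 5% CO2. Infected with isolated tachyzoites at 1 parasite/cell in 3% FBS for 1 h, then washed. Compounds were dissolved in 50% ethanol and added at final 0, 5, 10, 25 or 50 µM with 10% FBS. Survival was read as radiolabeled uracil incorporation into TCA-precipitated nucleic acid versus untreated controls, at least in triplicate.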

Toxoplasma gondii [2] = test: Antitoxoplasma activity against wild type Toxoplasma gondii RH assessed as survival at 10 uM after 18 hrs by [5,6-[…]]uracil incorporation assay; assay type: functional; procedure, shortened: as §1
Toxoplasma gondii [3] = test: Antitoxoplasma activity against wild type Toxoplasma gondii RH assessed as survival at 25 uM after 18 hrs by [5,6-[…]]uracil incorporation assay; assay type: functional; procedure, shortened: as §1
Toxoplasma gondii [4] = test: Antitoxoplasma activity against wild type Toxoplasma gondii RH assessed as survival at 50 uM after 18 hrs by [5,6-[…]]uracil incorporation assay; assay type: functional; procedure, shortened: as §1
Toxoplasma gondii [5] = test: Antitoxoplasma activity against wild type Toxoplasma gondii RH assessed as survival after 18 hrs by [5,6-[…]]uracil incorporation assay; assay type: functional, organism-based
Toxoplasma gondii [6] = test: Antitoxoplasma activity against adenosine kinase deficient Toxoplasma gondii TgAK-3 assessed as survival at 5 uM after 18 hrs by [5,6-[…]]uracil incorporation assay; assay type: functional; procedure, shortened: as §1
Toxoplasma gondii [7] = test: Antitoxoplasma activity against adenosine kinase deficient Toxoplasma gondii TgAK-3 assessed as survival at 10 uM after 18 hrs by [5,6-[…]]uracil incorporation assay; assay type: functional; procedure, shortened: as §1
Toxoplasma gondii [8] = test: Antitoxoplasma activity against adenosine kinase deficient Toxoplasma gondii TgAK-3 assessed as survival at 25 uM after 18 hrs by [5,6-[…]]uracil incorporation assay; assay type: functional; procedure, shortened: as §1
Toxoplasma gondii [9] = test: Antitoxoplasma activity against adenosine kinase deficient Toxoplasma gondii TgAK-3 assessed as survival at 50 uM after 18 hrs by [5,6-[…]]uracil incorporation assay; assay type: functional; procedure, shortened: as §1
[10] = Toxicity against human foreskin fibroblasts at 5 uM after 48 hrs by MTT method; assay type: cell-based, Fibroblast; details: read-out: Survival
Procedure, shortened: (§2)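 Uninfected human foreskin fibroblasts (≤20 passages, RPMI 1640) seeded ~10⁵ cells/well and attached ≥24 h at 37 °C, 5% CO2. Compound in medium added to final concentrations, then 48 h incubation. MTT was added for 4 h, formazan dissolved in DMSO and absorbance read at 540 nm. At least two independent experiments, each in triplicate.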

[11] = Toxicity against human foreskin fibroblasts at 10 uM after 48 hrs by MTT method; assay type: cell-based, Fibroblast; details: read-out: Survival; procedure, shortened: as §2
[12] = Toxicity against human foreskin fibroblasts at 25 uM after 48 hrs by MTT method; assay type: cell-based, Fibroblast; details: read-out: Survival; procedure, shortened: as §2
[13] = Toxicity against human foreskin fibroblasts at 50 uM after 48 hrs by MTT method; assay type: cell-based, Fibroblast; details: read-out: Survival; procedure, shortened: as §2

N#Cc1ccc(CSc2ncnc3c2ccn3[C@@H]2O[C@H](CO)[C@@H](O)[C@H]2O)cc1
Ki (Adenosine kinase): 5.2 µM
survival at 5 µM (Toxoplasma gondii [1]): 52.5%
survival at 10 µM (Toxoplasma gondii [2]): 4%
survival at 25 µM (Toxoplasma gondii [3]): 0%
survival at 50 µM (Toxoplasma gondii [4]): 0%
IC50 (Toxoplasma gondii [5]): 5.3 µM
survival at 5 µM (Toxoplasma gondii [6]): 98.4%
survival at 10 µM (Toxoplasma gondii [7]): 100%
survival at 25 µM (Toxoplasma gondii [8]): 100%
survival at 50 µM (Toxoplasma gondii [9]): 100%
viability at 48 h, 5 µM [10]: 100%
viability at 48 h, 10 µM [11]: 100%
viability at 48 h, 25 µM [12]: 94.3%
viability at 48 h, 50 µM [13]: 82.1%

OC[C@H]1O[C@@H](n2ccc3c(SCc4c(F)cccc4Cl)ncnc32)[C@H](O)[C@@H]1O
Ki (Adenosine kinase): 7.2 µM

Nc1ccc(S(=O)(=O)Nc2ncccn2)cc1 [SULFADIAZINE]
survival at 5 µM (Toxoplasma gondii [1]): 74.6%
survival at 10 µM (Toxoplasma gondii [2]): 64.8%
survival at 25 µM (Toxoplasma gondii [3]): 59.8%
survival at 50 µM (Toxoplasma gondii [4]): 46.4%
IC50 (Toxoplasma gondii [5]): 41.2 µM
viability at 48 h, 5 µM [10]: 98.2%
viability at 48 h, 10 µM [11]: 99.8%
viability at 48 h, 25 µM [12]: 99.8%
viability at 48 h, 50 µM [13]: 102%

OC[C@H]1O[C@@H](n2ccc3c(SCc4ccc(F)cc4)ncnc32)[C@H](O)[C@@H]1O
Ki (Adenosine kinase): 37 µM

OC[C@H]1O[C@@H](n2ccc3c(SCc4ccc(OC(F)(F)F)cc4)ncnc32)[C@H](O)[C@@H]1O
Ki (Adenosine kinase): 35 µM

COC(=O)c1ccc(CSc2ncnc3c2ccn3[C@@H]2O[C@H](CO)[C@@H](O)[C@H]2O)cc1
Ki (Adenosine kinase): 7 µM

OC[C@H]1O[C@@H](n2ccc3c(SCc4ccccc4Br)ncnc32)[C@H](O)[C@@H]1O
Ki (Adenosine kinase): 106 µM

O=[N+]([O-])c1ccc(CSc2ncnc3c2ccn3[C@@H]2O[C@H](CO)[C@@H](O)[C@H]2O)cc1
Ki (Adenosine kinase): 35 µM

C=Cc1ccc(CSc2ncnc3c2ccn3[C@@H]2O[C@H](CO)[C@@H](O)[C@H]2O)cc1
Ki (Adenosine kinase): 180 µM

OC[C@H]1O[C@@H](n2cc(I)c3c(SCc4ccccc4)ncnc32)[C@H](O)[C@@H]1O
Ki (Adenosine kinase): 82.6 µM

Cc1ccc(CSc2ncnc3c2ccn3[C@@H]2O[C@H](CO)[C@@H](O)[C@H]2O)cc1
Ki (Adenosine kinase): 19 µM

Cc1ccccc1CSc1ncnc2c1ccn2[C@@H]1O[C@H](CO)[C@@H](O)[C@H]1O
Ki (Adenosine kinase): 228 µM

OC[C@H]1O[C@@H](n2ccc3c(SCc4ccc(Br)cc4)ncnc32)[C@H](O)[C@@H]1O
Ki (Adenosine kinase): 253 µM

OC[C@H]1O[C@@H](n2ccc3c(SCc4ccccc4)ncnc32)[C@H](O)[C@@H]1O
Ki (Adenosine kinase): 28 µM

O=[N+]([O-])c1cccc(CSc2ncnc3c2ccn3[C@@H]2O[C@H](CO)[C@@H](O)[C@H]2O)c1
Ki (Adenosine kinase): 45 µM

Nc1ncnc2c1ncn2[C@@H]1O[C@H](CO)[C@@H](O)[C@H]1O [ADENOSINE]
Ki (Adenosine kinase): 8.9 µM

CCc1nc(N)nc(N)c1-c1ccc(Cl)cc1 [PYRIMETHAMINE]
survival at 5 µM (Toxoplasma gondii [1]): 55.6%
survival at 10 µM (Toxoplasma gondii [2]): 36.5%
survival at 25 µM (Toxoplasma gondii [3]): 13.8%
survival at 50 µM (Toxoplasma gondii [4]): 5.8%
IC50 (Toxoplasma gondii [5]): 5.9 µM
viability at 48 h, 5 µM [10]: 101%
viability at 48 h, 10 µM [11]: 100%
viability at 48 h, 25 µM [12]: 108%
viability at 48 h, 50 µM [13]: 108%

OC[C@H]1O[C@@H](n2ccc3c(SCc4ccc(F)cc4F)ncnc32)[C@H](O)[C@@H]1O
Ki (Adenosine kinase): 16 µM

CC(C)(C)c1ccc(CSc2ncnc3c2ccn3[C@@H]2O[C@H](CO)[C@@H](O)[C@H]2O)cc1
Ki (Adenosine kinase): 24 µM

COc1ccc(CSc2ncnc3c2ccn3[C@@H]2O[C@H](CO)[C@@H](O)[C@H]2O)cc1
Ki (Adenosine kinase): 5.8 µM
survival at 5 µM (Toxoplasma gondii [1]): 49.8%
survival at 10 µM (Toxoplasma gondii [2]): 5%
survival at 25 µM (Toxoplasma gondii [3]): 0%
survival at 50 µM (Toxoplasma gondii [4]): 0%
IC50 (Toxoplasma gondii [5]): 4.6 µM
survival at 5 µM (Toxoplasma gondii [6]): 100%
survival at 10 µM (Toxoplasma gondii [7]): 100%
survival at 25 µM (Toxoplasma gondii [8]): 100%
survival at 50 µM (Toxoplasma gondii [9]): 100%
viability at 48 h, 5 µM [10]: 100%
viability at 48 h, 10 µM [11]: 100%
viability at 48 h, 25 µM [12]: 100%
viability at 48 h, 50 µM [13]: 90.6%

OC[C@H]1O[C@@H](n2ccc3c(SCc4ccc(Cl)c(Cl)c4)ncnc32)[C@H](O)[C@@H]1O
Ki (Adenosine kinase): 29 µM

OC[C@H]1O[C@@H](n2ccc3c(SCc4cccc(C(F)(F)F)c4)ncnc32)[C@H](O)[C@@H]1O
Ki (Adenosine kinase): 22 µM

OC[C@H]1O[C@@H](n2ccc3c(SCc4ccccc4F)ncnc32)[C@H](O)[C@@H]1O
Ki (Adenosine kinase): 59 µM

OC[C@H]1O[C@@H](n2ccc3c(SCc4ccccc4Cl)ncnc32)[C@H](O)[C@@H]1O
Ki (Adenosine kinase): 36 µM

OC[C@H]1O[C@@H](n2ccc3c(SCc4ccc(Cl)cc4Cl)ncnc32)[C@H](O)[C@@H]1O
Ki (Adenosine kinase): 26 µM

OC[C@H]1O[C@@H](n2cnc3c(SCc4ccccc4)ncnc32)[C@H](O)[C@@H]1O [6-BENZYLTHIOINOSINE]
Ki (Adenosine kinase): 37.7 µM

OC[C@H]1O[C@@H](n2ccc3c(SCc4ccc(Cl)cc4)ncnc32)[C@H](O)[C@@H]1O
Ki (Adenosine kinase): 11 µM

Cc1cccc(CSc2ncnc3c2ccn3[C@@H]2O[C@H](CO)[C@@H](O)[C@H]2O)c1
Ki (Adenosine kinase): 8.5 µM
